Converted amounts (≈) assume the structure as drawn.
What was measured:
HepG2 = assay: Antiproliferative activity against human HepG2 cells after 48 hrs by MTT assay; type: functional, cell-based; details: HepG2, 48 h
Summary of the method: (§1)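 Cells were seeded at 7×10^3 per well and grown 24 h, then exposed to compounds for 48 h. MTT was added for 6 h, followed by 10% SDS in 0.01 N HCl for 4 h at 37 °C, and absorbance was read at 570 nm. Survival is expressed relative to untreated cells. IC50 came from 6-well replicates in at least two independent experiments.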

PC-3 = assay: Antiproliferative activity against human PC3 cells after 48 hrs by MTT assay; type: functional, cell-based; details: PC-3, 48 h; summary of the method: as §1
[1] = Antiproliferative activity against mouse B16/F10 cells after 48 hrs by MTT assay; type: functional, cell-based; details: B16-F10, 48 h; summary of the method: as §1
[2] = Inhibition of FAM-Bak-BH3 binding to human N-terminal His6-tagged Bcl2 isoform 2 after 4 hrs by fluorescence polarization assay

Row | SMILES | IC50 (HepG2) | IC50 (PC-3) | Ki [2] | IC50 [1]
1 | COc1ccc(/C=C2\SC(N[C@H](C(=O)NS(=O)(=O)c3ccc(C)cc3)C(C)C)=NC2=O)cc1 | 12.8 µg/mL (≈ 26.2 µM) | 20.3 µg/mL (≈ 41.6 µM) | 672 nM | 11.6 µg/mL (≈ 23.8 µM)
2 | Cc1ccc(S(=O)(=O)NC(=O)[C@H](CC(C)C)NC2=NC(=O)/C(=C/c3cccc(Cl)c3)S2)cc1 | 16.5 µg/mL (≈ 32.6 µM) | 16.8 µg/mL (≈ 33.1 µM) |  | 13.4 µg/mL (≈ 26.4 µM)
3 | Cc1ccc(S(=O)(=O)NC(=O)[C@@H](NC2=NC(=O)/C(=C/c3ccccc3)S2)C(C)C)cc1 | 18.2 µg/mL (≈ 39.8 µM) | 11.9 µg/mL (≈ 26 µM) | 3010 nM | 7.46 µg/mL (≈ 16.3 µM)
4 | COc1ccccc1/C=C1\SC(N[C@H](C(=O)NS(=O)(=O)c2ccc(C)cc2)C(C)C)=NC1=O | 20.2 µg/mL (≈ 41.4 µM) | 15 µg/mL (≈ 30.8 µM) |  | 13.5 µg/mL (≈ 27.7 µM)
5 | Cc1cc2c(C(C)C)c(O)c(O)c(C=O)c2c(O)c1-c1c(C)cc2c(C(C)C)c(O)c(O)c(C=O)c2c1O [GOSSYPOL] | 10.2 µg/mL (≈ 19.6 µM) | 6.71 µg/mL (≈ 12.9 µM) | 334 nM | 5.56 µg/mL (≈ 10.7 µM)

Further lines, with some results ahead:

Row | IC50 (HepG2) | IC50 (PC-3) | Ki [2] | SMILES | IC50 [1]
6 | 16.4 µg/mL (≈ 33.6 µM) | 15.3 µg/mL (≈ 31.3 µM) |  | Cc1ccc(S(=O)(=O)NC(=O)[C@H](CC(C)C)NC2=NC(=O)/C(=C/c3ccccc3F)S2)cc1 | 11.3 µg/mL (≈ 23.1 µM)
7 | 18.7 µg/mL (≈ 35.8 µM) | 22.1 µg/mL (≈ 42.1 µM) |  | Cc1ccc(S(=O)(=O)NC(=O)[C@H](Cc2ccccc2)NC2=NC(=O)/C(=C/c3ccccc3F)S2)cc1 | 11.9 µg/mL (≈ 22.7 µM)
8 | 13.3 µg/mL (≈ 26.4 µM) | 15.6 µg/mL (≈ 30.8 µM) |  | Cc1ccc(S(=O)(=O)NC(=O)[C@H](CC(C)C)NC2=NC(=O)/C(=C/c3ccccc3Cl)S2)cc1 | 8.52 µg/mL (≈ 16.8 µM)
9 | 21 µg/mL (≈ 38.9 µM) | 16 µg/mL (≈ 29.6 µM) | 20 nM | Cc1ccc(S(=O)(=O)NC(=O)[C@H](Cc2ccccc2)NC2=NC(=O)/C(=C/c3ccccc3Cl)S2)cc1 | 12.2 µg/mL (≈ 22.6 µM)
10 | 21.2 µg/mL (≈ 43.2 µM) | 11.9 µg/mL (≈ 24.1 µM) | 25 nM | Cc1ccc(S(=O)(=O)NC(=O)[C@@H](NC2=NC(=O)/C(=C/c3ccccc3Cl)S2)C(C)C)cc1 | 8.8 µg/mL (≈ 17.9 µM)
11 | 16.6 µg/mL (≈ 28.5 µM) | 16.4 µg/mL (≈ 28.1 µM) | 310 nM | Cc1ccc(S(=O)(=O)NC(=O)[C@H](Cc2ccccc2)NC2=NC(=O)/C(=C/c3ccc(-c4ccccc4)cc3)S2)cc1 | 12.5 µg/mL (≈ 21.6 µM)
